Data from ChEMBL document CHEMBL4513216, “Probing the Open Global Health Chemical Diversity Library for Multistage-Active Starting Points for Next-Generation Antimalarials” (ACS Infect Dis, 2020).

assay: Toxicity liver stage against HepG2, at 10uM; type: cell-based; design: test concentration 10 uM, cell line HepG2-A16-CD81EGFP; details: human, HepG2-A16-CD81EGFP cells; read-out: INHIBITION
Outline: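 Uninfected HepG2-A16-CD81EGFP cells, 3 × 10^3 per well, 1536-well, plated on prespotted compound at 10 μM final, parasite-free screening media added to match infected plates; puromycin 10 μM positive, DMSO 0.5% negative; run in parallel with 48 h PbLuc assay at 37 °C, 5% CO2; viability by CellTiter-Glo luminescence, normalized to controls.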

Row | SMILES | cytotoxicity at 10 µM [%]
1 | COc1cc(C)c(C(C)NC(=O)c2cccnc2N(C)C)cc1OC (stereo unspecified) | 1.25
2 | CS(=O)(=O)N1CCC(CNC(=O)C2CCC2)CC1 | -2.99
3 | COC(=O)N1CCc2ccccc2C1C(=O)NCc1nc(C)no1 (stereo unspecified) | 3.88
4 | O=C(Cn1c(=O)oc2ccccc21)NCC(O)c1ccc2c(c1)CCO2 (stereo unspecified) | -6.81
5 | N#CCC(=O)NCc1nnc2n1CCN(Cc1ccsc1)C2 | -131
6 | Cn1cc(CN2CCCC3(CCN(Cc4ccncc4)C3=O)C2)cn1 (stereo unspecified) | 8.68
7 | CCOCCCNC(=O)CN(c1ccc(F)c(F)c1)S(C)(=O)=O | 9.96
8 | O=c1nc(SCc2cccnc2)c2c(n1CCO)CCC2 | -18
9 | COCCC(=O)N1CCN(CCN(C)C)c2ncccc2C1 | -4.11
10 | Cc1nn(CCC(=O)N2CCN(Cc3cnn(C)c3C)CC2)c(C)c1Br | 4.07
11 | CCN1CCN(S(=O)(=O)c2cc(C)c(Cl)cc2Cl)CC1 | -2.67
12 | CCN(CC)S(=O)(=O)N1CCCC(c2ncc3c(n2)CCN(C)C3)C1 (stereo unspecified) | 3.77
13 | c1cc(CN2CCCCC2c2ccc(Nc3cnccn3)nc2)ccn1 (stereo unspecified) | 7.38
14 | Cc1ccccc1CN1CCC(c2nn(CCN)c3nccnc23)C1 (stereo unspecified) | -24.3
15 | CN1CCCC(Cc2cncc(C(=O)N3CCOCC3)c2)C1 (stereo unspecified) | 6.32
16 | Cc1nc(C2CCCN2C(=O)CCc2ccc(F)cc2)ncc1C(N)=O (stereo unspecified) | -15.7
17 | CN(Cc1ccc(F)cc1)CC1(O)CCN(C(=O)c2ccsc2)C1 (stereo unspecified) | -28.2
18 | COc1ccc2c(c1)CC(NCc1cccc(OCC(N)=O)c1)CC2 (stereo unspecified) | -40.4
19 | CN(CC1CC1)C(=O)c1cc2c(c(S(N)(=O)=O)c1)CCC2 | -51.1
20 | CC(C)(C)C(=O)NCCC(=O)Nc1cc(C#N)cn1C(C)(C)C | 2.02
21 | CC(C)c1ccccc1OCCNC(=O)N1CCC2(CC1)OCCO2 | 8.75
22 | O=C(Cc1c(F)cccc1Cl)Nc1cccc(N2CCCC2)c1 | -117
23 | OCC1(NCc2cccc(-n3cccn3)c2)CCOCC1 | -139

Row | SMILES | cytotoxicity at 10 µM [%]
24 | CSC1(CNC(=O)N(C)Cc2sccc2C)CCOCC1 | -57.4
25 | CN(C)CCn1ccc(NC(=O)NC(C)(C)c2nccs2)n1 | 3.92
26 | C=C(C)CN(CC)C(=O)c1cc(C)ccc1NS(C)(=O)=O | 5.69
27 | CS(=O)(=O)c1ccc(CNC(=O)NCc2cc[nH]n2)cc1 | 1.22
28 | CCn1cc(CN2CCN(C(=O)N3CCOCC3)CC2)cn1 | -52.8
29 | Cc1cc(C(=O)NC2CCCOc3cc(Cl)ccc32)n(C)n1 (stereo unspecified) | 1.97
30 | Cc1cc(CN(CC(N)=O)CC(C)C)on1 | 6.36
31 | Cc1csc(C2NC3(CCCC3)C(=O)N2CC2CC2)n1 (stereo unspecified) | 3.24
32 | Cc1ccccc1CN(C)C(C(N)=O)c1ccccc1 (stereo unspecified) | 13.1
33 | CC1CCC(O)(Cn2ncnc2-c2cccc(C#N)c2)CC1 (stereo unspecified) | 0.775
34 | CCCC(NC(=O)c1ccccc1Br)c1nnn[nH]1 (stereo unspecified) | -1.8
35 | CCOCC(O)CN1CCN(C(=O)c2ccsc2)CC1 (stereo unspecified) | 5.42
36 | CN(Cc1cnn(C)c1)C(=O)CN1CCCCC1Cn1cncn1 (stereo unspecified) | 17.5
37 | CCn1ncc2c1CCCC2NCc1csc(C(C)C)n1 (stereo unspecified) | -1.69
38 | Cc1ccc(O)c(CNCC(C)c2nc3ccccc3o2)n1 (stereo unspecified) | -1.74
39 | CC(C)Nc1ncccc1C(=O)NCc1ccnn1C | -5.87
40 | CCCN(C(=O)c1ocnc1C)C1CCCN(Cc2ccccc2)C1 (stereo unspecified) | -7.79
41 | CN1CCN(CCCN(C)S(=O)(=O)C2CCCCC2)CC1 | -9.46
42 | CC(C)c1nnc2n1CC(CNc1cnc3ccccc3n1)CC2 (stereo unspecified) | -37.1
43 | CN(C)S(=O)(=O)NCC(O)c1cc2ccccc2s1 (stereo unspecified) | -13.2
44 | Cc1nc(CN(C)C2CCN(Cc3nc4c(F)cccc4[nH]3)C2)no1 (stereo unspecified) | -4.09
45 | CCN(CC)S(=O)(=O)CCNc1nnc(C(C)C)s1 | 7.2
46 | OC(COCc1ccccc1)CN1CCC(Cn2cccn2)CC1 (stereo unspecified) | -1.49

Row | SMILES | cytotoxicity at 10 µM [%]
47 | Cn1cc(CCNC(=O)N2CCCc3c(F)cccc32)cn1 | 14.3
48 | COC(=O)CN(Cc1ccccc1C)C(=O)COCC1CC1 | 6.87
49 | COc1ccc(CN(CCC#N)CCN2CCOCC2)cc1OC | -5.79
50 | Cc1ccc2c(c1)OC(C)CN2C(=O)CCc1cccnc1 (stereo unspecified) | -52.8
51 | CC(C)OCCCN1CCCC(c2nc3ccccc3n2C(C)C)C1 (stereo unspecified) | -4.06
52 | CCS(=O)(=O)c1ccc(N2CCC(NC(=O)c3cnn(C)c3)CC2)cc1 | -1.69
53 | CCOc1ccc(C(=O)NS(=O)(=O)c2cncc(Br)c2)cc1OC | -5.07
54 | Cc1nn(C)c(N2CCOCC2)c1CNC(C)c1ccco1 (stereo unspecified) | -17.6
55 | CCCC(C)(C)NC(=O)c1ccc(CC2CC(=O)NC2=O)cc1 (stereo unspecified) | -19.7
56 | CN(C)CC(=O)N1CCc2sc(C(=O)N3CCOCC3)cc21 | -99.4
57 | CC(=O)N1CCC2(CC1)c1ncc(-c3ccccc3)n1CCN2C | -104
58 | O=C(c1ccco1)N1CCC2(CCCN(c3ncc(F)cn3)C2)C1 (stereo unspecified) | -88.4
59 | Cc1ccc2nc(CN3CCC(O)(Cn4ccnc4)CC3)cc(O)c2c1 | -47.8
60 | Cc1ccsc1C(Cn1ccnc1-c1ccccc1C(=O)O)N(C)C (stereo unspecified) | -2.86
61 | CNc1nc2c(c(C(=O)N3CCCC3)n1)CN(C(=O)C1CCCC1)CC2 | -114
62 | CCc1ccccc1OCCN1CCC(NS(C)(=O)=O)CC1 | -20.4
63 | O=C(c1c[nH]cn1)N1CCC(n2cc(-c3ccsc3)nn2)CC1 | -14.3
64 | O=C(O)C1(n2ccc(-c3ccco3)n2)CCN(Cc2cccs2)CC1 | -125
65 | Cc1ccc(-n2c(COC(C)C)n[nH]c2=O)cc1 | 9.47
66 | COc1c(C)cnc(CN(C)C2CCOC3(CCOCC3)C2)c1C (stereo unspecified) | -0.971
67 | CCN(C)C[C@@H]1CN(Cc2cccc(Cl)c2)C[C@@H]1CO | 2.45
68 | CCSc1ncc(CN2CC[C@@](O)(COC)C(C)(C)C2)cn1 | -4.05
69 | COCCN(CC1CCCN(C2Cc3ccccc3C2)C1)C(=O)CO (stereo unspecified) | -6.93

Row | SMILES | cytotoxicity at 10 µM [%]
70 | CC(=O)N[C@@H]1CN(Cc2ccccc2C(=O)O)C[C@H]1C(C)C | 3.15
71 | CC(C)n1cnnc1CN(C)C(=O)c1cc(COc2ccccc2)[nH]n1 | 4.58
72 | CCCNC(=O)c1ccc(S(=O)(=O)NCC2(O)CCCNC2)cc1 (stereo unspecified) | -48.3
73 | CNc1ncc(CN(C)c2nccc(CCC(F)(F)F)n2)cn1 | -16.3
74 | O=C(O)C1(Cc2ccccc2Cl)CCN(c2ncnc3[nH]ccc23)CC1 | 11
75 | Cc1nn(C)cc1Cn1c(=O)cnc2ccccc21 | 7.8
76 | CN1CC2(CCN(Cc3cccc(C#N)c3)CC2)CC1=O | -0.145
77 | CCc1ncc(C(=O)N2CCCN(C3CCCC3)CC2)cn1 | -7.38
78 | Cc1cc(-n2cccn2)ccc1CN1C[C@@H](CN(C)C)[C@@H](CO)C1 | -9.4
79 | Cc1cc(=O)n(CC(=O)Nc2ccc(C(N)=O)cc2)nc1C | -10.9
80 | Cc1nc(O)c2nnn(C[C@H]3CCCN3C(=O)c3cccc(F)c3)c2n1 | -0.00161
81 | Cc1c(C(=O)N2CCCC2c2cnn(C)c2)cnn1-c1ccccc1 (stereo unspecified) | -23.7
82 | CC(C)(NCC(=O)NC(=O)NC1CC1)c1ccc2c(c1)OCO2 | -1.27
83 | Brc1cccc(-c2noc(CN3CCOCC3)n2)c1 | -15.2
84 | NC(=O)c1cc(C2CCCN(CCOc3cccc(F)c3)C2)n[nH]1 (stereo unspecified) | -19.6
85 | Cc1nc(CN2CCN(C(=O)c3ccnc(N(C)C)c3)CC2)cs1 | 1.42
86 | Cc1nn(C)c(N2CCOCC2)c1CNCc1ccc(C(C)O)cc1 (stereo unspecified) | -4.93
87 | Cc1ncsc1C(=O)NC1CCN(CC(=O)N(C)C(C)(C)C#N)CC1 | -3.88
88 | Cc1nc2ccnn2c(C)c1CCC(=O)N1CCC(C(N)=O)CC1 | -9.26
89 | CC(N(C)Cc1nc2c(cnn2C)c(=O)[nH]1)C(C)(C)C (stereo unspecified) | -3.09
90 | CN(Cc1nnc(C2CC2)n1C)C1CCN(Cc2ccon2)C1 (stereo unspecified) | -9.04
91 | Cc1noc(CN(Cc2ccc3c(c2)OCO3)C2CCCC2)n1 | -5.28
92 | Cc1cc(OCC(=O)NS(=O)(=O)c2c(C)noc2C)ccc1Cl | -2.07

Row | SMILES | cytotoxicity at 10 µM [%]
93 | COc1ccc(C(O)CNC(=O)Nc2cc(C)nn2C)cc1 (stereo unspecified) | 2.33
94 | Cc1ncsc1C(=O)NC1CCN(Cc2ccc(C#N)cc2)CC1 | -6.46
95 | CCC(CN1CCCC1)n1cncc1-c1cnn(-c2ccc(F)cc2)c1 (stereo unspecified) | 5.29
96 | Fc1cnc(N2C[C@@H]3COC[C@]3(COc3ccccn3)C2)nc1 | -5.43
97 | Cn1nc(C2CCCN(Cc3ccc(F)cc3)C2)c2nccnc21 (stereo unspecified) | -24.8
98 | CN(C)C(=O)CO[C@H]1CN(Cc2cccc(F)c2)[C@@H]2CCCO[C@H]12 | -2.76
99 | CN1CCO[C@@H]2CN(C(=O)c3ccc4[nH]ccc4c3)CC[C@@H]2C1 | -108
100 | O=C(c1cscn1)N1CC[C@]2(C[C@@H](OCCN3CCCC3)CO2)C1 | 0.462
101 | CN(C)C(=O)[C@@H]1CCO[C@@H]2CCN(CCOCc3ccccc3)C[C@H]21 | -0.902
102 | CC(=O)NCC(=O)N1CCn2cc(CN3CCN(C)CC3)nc2C1 | -12.4
103 | Cc1ccc(CN2CCOC3(COCCN(C(C)C)C3)C2)o1 (stereo unspecified) | -107
104 | Cc1noc(C)c1CN1CCc2ncnc(-c3cnn(C)c3)c2CC1 | -98.4
105 | CN1Cc2c(C(=O)NC3CCCCC3)ncn2-c2ccccc2S1(=O)=O | -153
106 | Cc1cnc(C(=O)N2Cc3ncn(C)c3C(COCC(C)C)C2)cn1 (stereo unspecified) | -112
107 | CCn1ncc2c1C(COC)N(C(=O)CCc1ccccc1)CC2 (stereo unspecified) | -96.8
108 | Cc1ccc(CN2CCCn3c(nc(CN4CCCC4)cc3=O)C2)s1 | -0.207
109 | Cc1nc(CN2C[C@@H]3COC[C@]3(COCC(=O)N(C)C)C2)cs1 | 1.41
110 | CCOCCC(=O)N1C[C@@H]2CC[C@H]1CN(c1ncccn1)C2 | 2.53
111 | CN1CCC(n2cc3nc(N)[nH]cc-3c2=O)CC1 | 8.6
